Source: PMC6142410 (Current Drug Discovery Technologies, 2018)

How the values were obtained:
[1] = target: human FXa (Homo sapiens, UniProt P00742); assay: Factor Xa inhibition, chromogenic substrate assay; type: biochemical
Summary of the method: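 Human FXa (0.0625 U/mL) and test compound in aqueous 5% (v/v) DMSO mixed in Tris-BSA buffer (0.2 M NaCl, 0.1 M Tris, 0.2% BSA, pH 7.4). Chromogenic substrate added to start the reaction, then 10 s stirring. OD at 405 nm followed over time against a DMSO-only reference. Inhibition = 1 − OD(inhibitor)/OD(reference). IC50 derived from the concentration dependence.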

[2] = system: human plasma prothrombin time; assay: Human plasma prothrombin time; type: biochemical; settings: concentration that doubled the prothrombin time in human plasma; Thromborel S
Summary of the method: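 KM-2 control plasma mixed with test compound solution and incubated 1 min at 37°C. Clotting triggered with thromboplastin (ISI=1) and time read on a coagulometer. The concentration doubling PT was estimated by regression from dose-response curves.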

Sequence of human FXa (P00742 235-488 limits assumed): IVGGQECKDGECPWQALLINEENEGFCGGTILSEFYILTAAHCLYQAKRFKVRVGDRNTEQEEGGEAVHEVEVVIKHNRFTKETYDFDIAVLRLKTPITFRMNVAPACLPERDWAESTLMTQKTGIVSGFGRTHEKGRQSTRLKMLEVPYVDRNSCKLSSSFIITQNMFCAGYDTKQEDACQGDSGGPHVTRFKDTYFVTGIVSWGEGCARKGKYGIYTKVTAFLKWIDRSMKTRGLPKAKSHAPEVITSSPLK
Sequence of human FXa (P00742 41-179 partner limits assumed): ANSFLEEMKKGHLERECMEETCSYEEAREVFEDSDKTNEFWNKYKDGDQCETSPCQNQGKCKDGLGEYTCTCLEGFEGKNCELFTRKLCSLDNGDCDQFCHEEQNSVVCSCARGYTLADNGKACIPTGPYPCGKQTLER

| SMILES | IC50 [1] [nM] | PTx2 [2] [µM] |
| --- | --- | --- |
| CC(=N)N(C)c1ccc(C(=O)Nc2ccc(Cl)cc2C(=O)Nc2ccc(Cl)cn2)c(F)c1 [Compound 303, N-(4-chloro-2-{[(5-chloropyridin-2-yl)amino]carbonyl}phenyl)-4-[ethanimidoyl (methyl)amino]-2-fluorobenzamide] | 1 ± 0.2 | 0.09 ± 0.02 |
| CC(=N)N(C)c1ccc(C(=O)Nc2ccc(C)cc2C(=O)Nc2ccc(Cl)cc2)cc1 [Compound 304, N-(4-chlorophenyl)-2-({4-[ethanimidoyl (methyl)amino]benzoyl}amino)-5-methylbenzamide] | 1 ± 0.2 | >30 |
| COc1cc(N(C)C(C)=N)ccc1C(=O)Nc1ccc(C)cc1C(=O)Nc1ccc(Cl)cn1 [Compound 307, N-(2-{[(5-chloropyridin-2-yl)amino]carbonyl}-4-methylphenyl)-4-[ethanimidoyl(methyl)amino]-2-methoxybenzamide] | 1 ± 0.2 | 2.0 ± 0.4 |
| CC(=N)N(C)c1ccc(C(=O)Nc2ccccc2C(=O)Nc2ccc(Cl)cn2)cc1 [Compound 310, N-(5-chloropyridin-2-yl)-2-({4-[ethanimidoyl (methyl)amino]benzoyl}amino)benzamide] | 2 ± 0.2 | 0.50 ± 0.12 |

Second part, led by results:

| IC50 [1] [nM] | SMILES | PTx2 [2] [µM] |
| --- | --- | --- |
| 0.15 ± 0.03 | CNC(=O)N(C)c1ccc(C(=O)Nc2ccc(C)cc2C(=O)Nc2ccc(Cl)cn2)cc1 [Compound 117, N-(5-chloropyridin-2-yl)-5-methyl-2-[(4-{methyl[(methylamino)carbonyl]amino}benzoyl)amino]benzamide] | 2.0 ± 0.4 |
| 0.8 ± 0.2 | CC(=N)N(C)c1ccc(C(=O)Nc2ccc(C)cc2C(=O)Nc2ccc(Cl)cn2)c(F)c1 [Compound 302, N-(2-{[(5-chloropyridin-2-yl)amino]carbon-yl}-4-methylphenyl)-4-[ethanimidoyl(methyl)amino]-2-fluorobenzamide] | 0.09 ± 0.02 |
| 2 ± 0.3 | CNC(=O)N(C)c1ccc(C(=O)Nc2ccc(C)cc2C(=O)Nc2ccc(Cl)cc2)cc1 [Compound 311, N-(4-chlorophenyl)-5-methyl-2-[(4-{methyl [(methylamino)carbonyl]amino}benzoyl)amino]benzamide] | >30 |
| 0.15 ± 0.03 | CNC(=O)N(C)c1ccc(C(=O)Nc2ccc(C)cc2C(=O)Nc2ccc(C)cc2)cc1 [Compound 312, 5-methyl-2-[(4-{methyl[(methylamino)carbonyl]amino}benzoyl)amino]-N-(4-methyl-phenyl)benzamide] | 3.0 ± 0.6 |
| 0.25 ± 0.05 | CNC(=O)N(C)c1ccc(C(=O)Nc2ccccc2C(=O)Nc2ccc(Cl)cn2)cc1 [Compound 317, N-(5-chloropyridin-2-yl)-2-[(4-{methyl[ (methylamino)carbonyl]amino}benzoyl)amino]benzamide] | 3.0 ± 0.6 |
